In ChEMBL document CHEMBL1125898, “Synthesis and biological activity of 2'-deoxy-4'-thio pyrimidine nucleosides” (J Med Chem, 1991):

Legend:
HEp-2 [1] = test: The concentration required to produce a 50% inhibition of clone formation in human epidermoid carcinoma H-Ep-2 cells; type: functional, cell-based
CCRF-CEM = test: The concentration required to inhibit cell growth to 50% of untreated controls in human T-cell leukemia CCRF-CEM cells; type: functional, cell-based
L1210 [2] = test: The concentration required to produce a 50% reduction in the rate of cell proliferation in murine leukemia L1210 cells; type: functional, cell-based; settings: Mus musculus
HEp-2 [3] = test: The concentration required to produce a 50% inhibition of clone formation in human epidermoid carcinoma H-Ep-2 cells; NA=no cytotoxicity at 160 uM; type: functional, cell-based
Procedure, shortened: (§1)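 Highest concentration tested was 160 μM. IC50 is the concentration giving a 50% inhibition of clone formation (H-Ep-2) or a 50% reduction in the rate of cell proliferation (L1210).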

L1210 [4] = test: The concentration required to produce a 50% reduction in the rate of cell proliferation in murine leukemia L1210 cells; NA=no cytotoxicity at 160 uM; type: functional, cell-based, Mus musculus; procedure, shortened: as §1

Row | IC50 (HEp-2 [1]) [nM] | IC50 (CCRF-CEM) [nM] | IC50 (L1210 [2]) [nM] | Structure (SMILES) | IC50 (HEp-2 [3]) | IC50 (L1210 [4])
1 | < 200 | 3500 | 1000 | Nc1ccn(C2C[C@H](O)[C@@H](CO)S2)c(=O)n1 (stereo not given in full) | – | –
2 | 2100 | 4000 | 2700 | O=c1ccn([C@H]2C[C@H](O)[C@@H](CO)S2)c(=O)[nH]1 | – | –
3 | – | – | – | O=c1ccn(C2CC(O)C(CO)S2)c(=O)[nH]1 (stereo not given) | Not Active | Not Active
4 | 25000 | – | 66000 | Cc1cn([C@@H]2C[C@H](O)[C@@H](CO)S2)c(=O)[nH]c1=O | – | –
5 | < 200 | – | 1200 | Nc1ccn([C@H]2C[C@H](O)[C@@H](CO)S2)c(=O)n1 [4'-THIO-2'-DEOXYCYTIDINE] | – | –
6 | 140 | 670 | 120 | Cc1cn([C@H]2C[C@H](O)[C@@H](CO)S2)c(=O)[nH]c1=O [4'-THIOTHYMIDINE] | – | –
